According to ChEMBL document CHEMBL1149844, “Antibacterial C-geranylflavonoids from Paulownia tomentosa Fruits” (2008):
≈ marks a conversion by molar mass, not a printed value.

Columns and labels:
Salmonella enteritidis = experiment: Antibacterial activity against Salmonella enteritidis ATCC 13076 after 24 hrs by broth microdilution method; type: functional, Salmonella enterica subsp. enterica serovar Enteritidis; settings: Salmonella enterica, ATCC 13076, 24 h
In short: (§1)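 Bacteria grown and tested in Mueller-Hinton broth. Seven 2-fold dilutions spanning 32 to 0.5 µg mL-1, each well inoculated with bacterial suspension at 10^7 CFU mL-1, incubated 37 °C for 24 h. Turbidity read at 600 nm. MIC is the lowest concentration giving 80% growth reduction versus the compound-free growth control. DMSO (5% v/v) in TBS as negative control, triplicates.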

Candida albicans = experiment: Antibacterial activity against Candida albicans ATCC 10231 after 48 hrs by broth microdilution method; type: functional
In short: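 Yeast grown and tested in Mueller-Hinton broth, microdilution with seven 2-fold dilutions from 32 to 0.5 µg mL-1. Inoculum at 10^7 CFU mL-1, 37 °C for 48 h. Growth measured as turbidity at 600 nm. MIC is the lowest concentration cutting growth by 80% relative to the compound-free control. DMSO (5% v/v) in TBS as negative control, run in triplicate.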

Enterococcus faecalis = experiment: Antibacterial activity against Enterococcus faecalis ATCC 29212 after 24 hrs by broth microdilution method; type: functional; settings: ATCC 29212, 24 h; in short: as §1
Listeria monocytogenes = experiment: Antibacterial activity against Listeria monocytogenes ATCC 7644 after 24 hrs by broth microdilution method; type: functional; settings: ATCC 7644, 24 h; in short: as §1
Pseudomonas aeruginosa = experiment: Antibacterial activity against Pseudomonas aeruginosa ATCC 27853 after 24 hrs by broth microdilution method; type: functional; settings: ATCC 27853, 24 h; in short: as §1
Staphylococcus aureus = experiment: Antibacterial activity against Staphylococcus aureus ATCC 25923 after 24 hrs by broth microdilution method; type: functional; settings: ATCC 25923, 24 h; in short: as §1
Bacillus subtilis = experiment: Antibacterial activity against Bacillus subtilis ATCC 6633 after 24 hrs by broth microdilution method; type: functional; settings: ATCC 6633, 24 h; in short: as §1
Bacillus cereus = experiment: Antibacterial activity against Bacillus cereus ATCC 11778 after 24 hrs by broth microdilution method; type: functional; settings: ATCC 11778, 24 h; in short: as §1
Escherichia coli = experiment: Antibacterial activity against Escherichia coli ATCC 25922 after 24 hrs by broth microdilution method; type: functional; settings: ATCC 25922, 24 h; in short: as §1
[1] = system: Staphylococcus epidermidis; experiment: Antibacterial activity against Staphylococcus epidermidis ATCC 12228 after 24 hrs by broth microdilution method; type: functional; settings: ATCC 12228, 24 h; in short: as §1

Row | Compound | MIC (Salmonella enteritidis) [µg/mL] | MIC (Candida albicans; ATCC 10231, 48 h) [µg/mL] | MIC (Enterococcus faecalis) [µg/mL] | MIC (Listeria monocytogenes) [µg/mL] | MIC (Pseudomonas aeruginosa) [µg/mL] | MIC (Staphylococcus aureus) [µg/mL] | MIC (Bacillus subtilis) [µg/mL] | MIC (Bacillus cereus) [µg/mL] | MIC (Escherichia coli) [µg/mL] | MIC [1] [µg/mL] | MIC (Candida albicans) [µg/mL]
1 | COc1cc([C@@H]2CC(=O)c3c(cc(O)c(C/C=C(\C)CCC=C(C)C)c3O)O2)ccc1O | > 32 | > 32 | 8 (≈ 18.2 µM) | 4 (≈ 9.12 µM) | > 32 | 8 (≈ 18.2 µM) | 8 (≈ 18.2 µM) | 4 (≈ 9.12 µM) | > 32 | 4 (≈ 9.12 µM) | 
2 | COc1cc([C@H]2Oc3cc(O)c(C/C=C(\C)CCC=C(C)C)c(O)c3C(=O)[C@@H]2O)ccc1O | > 32 | > 32 | 4 (≈ 8.8 µM) | 2 (≈ 4.4 µM) | > 32 | 2 (≈ 4.4 µM) | 4 (≈ 8.8 µM) | 2 (≈ 4.4 µM) | > 32 | 2 (≈ 4.4 µM) | 
3 | COc1cc([C@@H]2CC(=O)c3c(cc(O)c(C/C=C(\C)CCC=C(C)C)c3O)O2)cc(O)c1O | > 32 | > 32 | 4 (≈ 8.8 µM) | 4 (≈ 8.8 µM) | > 32 | 2 (≈ 4.4 µM) | 4 (≈ 8.8 µM) | 4 (≈ 8.8 µM) | > 32 | 4 (≈ 8.8 µM) | 
4 | COc1cc([C@@H]2CC(=O)c3c(cc(O)c(C/C=C(\C)CCC=C(C)C)c3O)O2)cc(OC)c1O | > 32 | > 32 | 4 (≈ 8.54 µM) | 4 (≈ 8.54 µM) | > 32 | 4 (≈ 8.54 µM) | 4 (≈ 8.54 µM) | 4 (≈ 8.54 µM) | > 32 | 4 (≈ 8.54 µM) | 
5 | CC(C)=CCC/C(C)=C/Cc1c(O)cc2c(c1O)C(=O)C[C@@H](c1ccc(O)cc1)O2 [BONANNIONE A] | > 32 | > 32 | 4 (≈ 9.79 µM) | 4 (≈ 9.79 µM) | > 32 | 8 (≈ 19.6 µM) | 4 (≈ 9.79 µM) | 4 (≈ 9.79 µM) | > 32 | 4 (≈ 9.79 µM) | 
6 | O=C(O)c1cn(C2CC2)c2cc(N3CCNCC3)c(F)cc2c1=O [CIPROFLOXACIN] | 0.015 (≈ 0.0453 µM) |  | 1 (≈ 3.02 µM) | 1 (≈ 3.02 µM) |  | 0.5 (≈ 1.51 µM) | 2 (≈ 6.04 µM) | 1 (≈ 3.02 µM) |  | 1 (≈ 3.02 µM) | 
7 | CC(C)=CCC/C(C)=C/Cc1c(O)cc2c(c1O)C(=O)C[C@@H](c1ccc(O)c(O)c1)O2 [NYMPHAEOL A] | > 32 | > 32 | 4 (≈ 9.42 µM) | 4 (≈ 9.42 µM) | > 32 | 4 (≈ 9.42 µM) | 4 (≈ 9.42 µM) | 4 (≈ 9.42 µM) | > 32 | 4 (≈ 9.42 µM) | 
8 | COc1cc([C@@H]2CC(=O)c3c(cc(O)c(C/C=C(\C)C/C=C/C(C)(C)O)c3O)O2)ccc1O [TOMENTODIPLACONE B] | > 32 | > 32 | > 32 | > 32 | > 32 | > 32 | > 32 | > 32 | > 32 | > 32 | 
9 | C=C(C)C(O)CC/C(C)=C/Cc1c(O)cc2c(c1O)C(=O)C[C@@H](c1ccc(O)c(OC)c1)O2 (stereo partly specified) [TOMENTODIPLACONE] | > 32 | > 32 |  | 32 (≈ 70.4 µM) | > 32 | 16 (≈ 35.2 µM) |  | 16 (≈ 35.2 µM) | > 32 | 32 (≈ 70.4 µM) | 
10 | NYSTATIN |  |  |  |  |  |  |  |  |  |  | 4
